Tests used:
DNA [1] = experiment: Binding affinity to calf thymus DNA at 20 uM after 18 hrs by thermal denaturation assay; type: nucleic-acid assay; details: Bos taurus
DNA [2] = experiment: Binding affinity to calf thymus DNA at 20 uM after 36 hrs by thermal denaturation assay; type: nucleic-acid assay; details: Bos taurus
HOP-62 = experiment: Cytotoxicity against human Hop62 cells; type: functional, cell-based
How it was run: (§1)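 Sulforhodamine B (SRB) assay in human cancer cell lines: lung (A549, Hop62), breast (Zr-75-1), oral (DWD, KB, Gurav), prostate (PC3). IC50 in µM, mean of three determinations. Adriamycin as reference. Where IC50 was not reached within the concentrations tested, no value is given.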

ZR-75-1 = experiment: Cytotoxicity against human Zr75-1 cells; type: functional, cell-based; how it was run: as §1
KB = experiment: Cytotoxicity against human KB cells; type: functional, cell-based; how it was run: as §1
PC-3 = experiment: Cytotoxicity against human PC3 cells; type: functional, cell-based; how it was run: as §1
A549 = experiment: Cytotoxicity against human A549 cells; type: functional, cell-based; how it was run: as §1
[3] = Cytotoxicity against human Gurav cells; type: functional, cell-based; how it was run: as §1
[4] = Cytotoxicity against human DWD cells; type: functional, cell-based; how it was run: as §1

SMILES	ΔTm (DNA [1]) [°C]	ΔTm (DNA [2]) [°C]	IC50 (HOP-62) [µM]	IC50 (ZR-75-1) [µM]	IC50 (KB) [µM]	IC50 (PC-3) [µM]	IC50 (A549) [µM]	IC50 [3] [µM]	IC50 [4] [µM]
COc1cc2c(cc1OCCCCN1CCN(C3=NS(=O)(=O)c4ccccc4N3c3ccccc3)CC1)N=C[C@@H]1CCCN1C2=O	4.1	4.1	369	0.15	29.4	357			
COc1cc2c(cc1O)N=C[C@@H]1CCCN1C2=O	0.7	0.7							
COc1cc2c(cc1OCCCCCN1CCN(C3=NS(=O)(=O)c4ccccc4N3c3ccccc3)CC1)N=C[C@@H]1CCCN1C2=O	4.4	4.6			2.3	2.35	30.2	356	
COc1cc2c(cc1OCCCCCN1CCN(C3=NS(=O)(=O)c4ccccc4N3C(C)C)CC1)N=C[C@@H]1CCCN1C2=O	6.4	6.7	27.9	0.12	2.43	27.8	30.3	26.5	27.7
COc1cc2c(cc1OCCCCN1CCN(C3=NS(=O)(=O)c4ccccc4N3C(C)C)CC1)N=C[C@@H]1CCCN1C2=O	4.2	4.3	343	2.24	26.1				
COc1cccc2c1C(=O)c1c(O)c3c(c(O)c1C2=O)C[C@@](O)(C(=O)CO)C[C@@H]3O[C@H]1C[C@H](N)[C@H](O)[C@H](C)O1 [DOXORUBICIN]				2.32	0.17	2.26			24.9

From ChEMBL document CHEMBL1149713, “1,2,4-benzothiadiazine linked pyrrolo[2,1-c][1,4]benzodiazepine conjugates: synthesis, DNA-binding affinity and cytotoxicity” (Bioorg Med Chem Lett, 2007)
